Data taken from PMC5573236 (Oncogene, 2008).

How the values were obtained:
PC-3 cells = experiment: MTT proliferation assay, PC-3 cells; type: cell-based; conditions: 72 h, same concentrations as used on LNCaP cells
Outline: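 Cells were grown in phenol-red-free RPMI 1640 with 10% FBS, 37 °C, 5% CO2, and seeded at 10 000/well. Test compound or free hormone at matched concentrations was added 24–48 h after plating; the PC-3 exposure was 72 h. MTT read-out: medium removed, DMSO solubilisation, absorbance 550 nm. Single triplicate experiment, representative of three.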

androgen receptor (AR) = experiment: Western blot of AR protein levels in LNCaP cells; type: cell-based; conditions: 72 h, increasing concentrations that inhibited proliferation
LNCaP cells [1] = experiment: Cell cycle profile by flow cytometry; type: cell-based; conditions: 72 h, propidium iodide staining
Outline: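 LNCaP cells kept at 37 °C, 5% CO2, in phenol-red-free RPMI 1640 with 10% FBS. Plated at 30 000 cells per cm2 and treated from 24–48 h after plating. Trypsinised, pelleted at 250 g for 5 min, fixed in 70% ethanol and held at −20 °C. Just before acquisition, stained with 3.4 mM sodium citrate, 0.3% Triton X-100, propidium iodide 0.1 mg/ml and RNase A 20 μg/ml, then run on a flow cytometer.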

LNCaP cells [2] = experiment: MTT proliferation assay, LNCaP cells; type: cell-based
[3] = target: VHL-Elongin B-Elongin C protein complex (Homo sapiens, UniProt P40337+Q15369+Q15370); experiment: Fluorescence polarization competitive binding assay with VHL; conditions: FP competition assay; negative control
MCF-7 cells = experiment: MTT proliferation assay, MCF-7 cells; type: cell-based; conditions: same concentrations as used for Protac-B
[4] = test system: estrogen receptor-α (ERα); conditions: estradiol stimulation; ref Pink and Jordan, 1996; cited from earlier work
T47D cells = experiment: MTT proliferation assay, T47D cells; type: cell-based; conditions: same concentrations as used for Protac-B

## Leu-Ala-Pro(OH)-Tyr-Ile-Gly-Gly-(D-Arg)9 [Protac-AA]
PC-3 cells
  effect on proliferation of PC-3 cells: not affected
Androgen receptor (AR)
  AR protein levels in LNCaP cells: reduced
LNCaP cells [1]
  cell cycle effect in LNCaP cells: cell cycle arrest in G1
LNCaP cells [2]; 72 h and 144 h
  increase of activity (IC50, LNCaP) over Protac-A: three to seven

## C[C@]12CCC(=O)C[C@@H]1CC[C@@H]1[C@@H]2CC[C@]2(C)[C@@H](O)CC[C@@H]12 [DHT, dihydroxytestosterone]
LNCaP cells [2]; DHT used at the IC50 of Protac-A (12.5 μM)
  effect on LNCaP cell proliferation: no effect

## H-Leu-Ala-Ala-Tyr-Ile-Gly-Gly-[D-Arg]9-OH [mutant pentapeptide-G-G-(Arg)9]
[3]
  binding to VHL: did not detectably bind

## C[C@]12CC[C@@H]3c4ccc(O)cc4CC[C@H]3[C@@H]1CC[C@@H]2O [estradiol, 17β-estradiol]
MCF-7 cells
  effect on proliferation of MCF-7 cells: no effect
[4]
  decrease in ERα levels: approximately 50%
T47D cells
  effect on proliferation of T47D cells: no effect
